Experimental data from article PMC3565245 (Current Chemical Genomics, 2012).
Where a name gives a salt, the structure may show the parent alone. Read-outs that look alike come from different tables or passages of the source.

Key:
[1] = target: T1, Giardia lamblia carbamate kinase (glCK) (Giardia intestinalis, UniProt A8BB85); test: Luminescence-based carbamate kinase assay in 1536-well format; format: biochemical; details: for Efficacy (% Inhibition): maximal response of the fitted curve, luminescence assay
T1 sequence (A8BB85 1-316): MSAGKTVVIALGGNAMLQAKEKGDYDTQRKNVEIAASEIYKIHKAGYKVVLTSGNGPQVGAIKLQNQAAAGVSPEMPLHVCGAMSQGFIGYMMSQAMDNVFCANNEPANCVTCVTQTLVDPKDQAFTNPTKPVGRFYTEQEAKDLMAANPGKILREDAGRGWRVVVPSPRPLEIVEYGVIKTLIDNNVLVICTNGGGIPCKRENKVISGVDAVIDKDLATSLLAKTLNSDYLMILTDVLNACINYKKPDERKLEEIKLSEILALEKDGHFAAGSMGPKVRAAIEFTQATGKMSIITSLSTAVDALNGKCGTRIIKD
Method in brief: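 Reaction was started with ADP/carbamoyl phosphate (final 150 µM) plus ATPLite and run 20 min at room temperature before the luminescence read. Data were normalized to DMSO and no-enzyme wells, pattern-corrected, and Hill-fitted for IC50 and efficacy.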

glCK = target: T2, glCK (Giardia intestinalis, UniProt A8BB85); test: Absorbance-based carbamate kinase assay; format: biochemical, Giardia lamblia
T2 sequence (A8BB85 1-316): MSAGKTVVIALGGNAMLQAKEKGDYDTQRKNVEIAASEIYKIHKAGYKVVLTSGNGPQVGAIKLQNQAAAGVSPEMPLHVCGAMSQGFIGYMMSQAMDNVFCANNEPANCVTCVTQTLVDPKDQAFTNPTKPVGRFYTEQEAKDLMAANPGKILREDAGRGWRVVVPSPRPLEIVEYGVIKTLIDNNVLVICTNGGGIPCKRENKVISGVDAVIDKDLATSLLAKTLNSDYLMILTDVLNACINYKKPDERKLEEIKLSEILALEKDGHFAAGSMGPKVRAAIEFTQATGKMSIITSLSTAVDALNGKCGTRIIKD
Method in brief: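 Coupled absorbance assay at room temperature. glCK in 20 mM Tris-HCl pH 7.5 was preincubated 15 min with test compound (final 0.002, 0.02, 0.2, 1, 2, 20, 200 μM; enzyme final 5 nM). It was then added to substrate mix (ADP, carbamoyl phosphate, final 40 µM; 30 mM MgCl2, glucose, NADP, hexokinase, G6P dehydrogenase). NADPH was followed at 340 nm, and IC50 was derived from initial velocities.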

giardiasis = giardiasis standard of care; cited from earlier work
Giardia = details: maximum screening concentration of 38.3 µM; cited from earlier work
Giardia infection = details: cited from earlier work
[2] = substrate: Nc1ncnc2c1ncn2[C@@H]1O[C@H](COP(=O)(O)OP(=O)(O)O)[C@@H](O)[C@H]1O; test: Steady-state kinetics of glCK, luminescence assay in 384-well format; format: biochemical, Giardia lamblia; details: other: room temperature, substrate of glCK; pH 8.0
[3] = IC50 Luminescence Assay, Table 3, secondary assay comparison

## CCOC(=S)SSC(=S)OCC [Bis(ethylxanthogen)]
[1]
  Efficacy (% Inhibition): 82.3%

## O=C1C2CC=CCC2C(=O)N1SC(Cl)(Cl)Cl (stereo not drawn) [Captan]
[1]; [3]
  IC50: 2.59 µM
[1]
  Efficacy (% Inhibition): 88.6%
glCK
  IC50: 0.47 µM

## Cc1ncc([N+](=O)[O-])n1CCO [metronidazole]
giardiasis
  single course cure rates: 80–95%

## CCN(CC)C(=S)S [Ditiocarb]
[1]
  Efficacy (% Inhibition): 77.7%
Giardia
  activity in Giardia killing screen (>30% reduction in ATP content): active

## O=C(O)[C@@H](S)[C@@H](S)C(=O)O [Succimer]
[1]; [3]
  IC50: 0.65 µM
[1]
  Efficacy (% Inhibition): 85.5%
glCK
  IC50: 0.54 µM

## OC[C@H]1O[C@H]([S-])[C@H](O)[C@@H](O)[C@@H]1O.[Au+] [Aurothioglucose]
[1]
  Efficacy (% Inhibition): 81.2%

## CCS(=O)(=O)CCn1c([N+](=O)[O-])cnc1C [tinidazole]
giardiasis
  single course cure rates: 80–95%

## O=C(O)Cc1ccc(O)c(O)c1 [3,4-Dihydroxyphenylacetic acid]
[1]; [3]
  IC50: 6.51 µM
[1]
  Efficacy (% Inhibition): 80.2%
glCK
  IC50: 11.7 µM

## CC(C)(C)C(=O)OCOP(=O)(COCCn1cnc2c(N)ncnc21)OCOC(=O)C(C)(C)C [Adefovir dipivoxil]
[1]; [3]
  IC50: 16.3 µM
[1]
  Efficacy (% Inhibition): 83.6%
glCK
  IC50: > 200 µM

## O=C([O-])c1ccccc1-c1c2cc(Br)c(=O)cc-2oc2[c]([Hg+])c([O-])c(Br)cc12.[Na+].[Na+].[OH-] [Mercurochrome]
[1]
  Efficacy (% Inhibition): 93.8%
[1]; read-out: IC50 Luminescence Assay, Table 3, secondary assay comparison
  IC50: 2.06 µM
glCK; read-out: IC50 Absorbance Assay, 5 nM glCK, inhibitor up to 200 μM
  IC50: 0.22 µM

## N.N.[Cl][Pt][Cl] [Cisplatin]
[1]
  Efficacy (% Inhibition): 88.2%

## Oc1ccc(C2CNCCc3c2cc(O)c(O)c3Cl)cc1 (stereo not drawn) [Fenoldopam]
[1]
  Efficacy (% Inhibition): 84.5%

## O=C(O)c1cc(O)c(O)c(O)c1 [Gallic acid]
[1]; [3]
  IC50: 0.65 µM
[1]
  Efficacy (% Inhibition): 89.2%
glCK
  IC50: 11.4 µM

## CN1CCc2cccc3c2[C@H]1Cc1ccc(O)c(O)c1-3 [Apomorphine hydrochloride hemihydrate]
[1]; [3]
  IC50: 3.26 µM
[1]
  Efficacy (% Inhibition): 89.4%
glCK
  IC50: > 200 µM

## Oc1cccc(O)c1O [Pyrogallol]
[1]; [3]
  IC50: 16.3 µM
[1]
  Efficacy (% Inhibition): 77.4%
glCK
  IC50: 2.7 µM

## C[C@@](Cc1ccc(O)c(O)c1)(NN)C(=O)O [Carbidopa]
[1]; [3]
  IC50: 5.8 µM
[1]
  Efficacy (% Inhibition): 79.4%
glCK
  IC50: > 200 µM

## CN(C)C(=S)SSC(=S)N(C)C [Thiram]
[1]; IC50, values of the running text, chelator class
  IC50: 4.1 µM
[1]; [3]
  IC50: 4.11 µM
[1]
  Efficacy (% Inhibition): 92.3%
glCK
  IC50: 0.64 µM
Giardia
  activity in Giardia killing screen (>30% reduction in ATP content): active
Giardia infection
  anti-giardial activities in a mouse model: anti-giardial activities

## Oc1cc2c(cc1O)[C@H]1c3ccccc3CN[C@@H]1CC2 (racemic) [Dihydrexidine hydrochloride]
[1]
  Efficacy (% Inhibition): 82.9%

## CCN(CC)C(=S)SSC(=S)N(CC)CC [Disulfiram]
[1]; [3]
  IC50: 0.58 µM
[1]
  Efficacy (% Inhibition): 90.5%
glCK
  IC50: 1.39 µM
Giardia
  activity in Giardia killing screen (>30% reduction in ATP content): active
Giardia infection
  anti-giardial activities in a mouse model: anti-giardial activities

B1: glCK (Giardia lamblia ATCC 50803) (protein)
chain: MSAGKTVVIALGGNAMLQAKEKGDYDTQRKNVEIAASEIYKIHKAGYKVVLTSGNGPQVGAIKLQNQAAAGVSPEMPLHVCGAMSQGFIGYMMSQAMDNVFCANNEPANCVTCVTQTLVDPKDQAFTNPTKPVGRFYTEQEAKDLMAANPGKILREDAGRGWRVVVPSPRPLEIVEYGVIKTLIDNNVLVICTNGGGIPCKRENKVISGVDAVIDKDLATSLLAKTLNSDYLMILTDVLNACINYKKPDERKLEEIKLSEILALEKDGHFAAGSMGPKVRAAIEFTQATGKMSIITSLSTAVDALNGKCGTRIIKD
[2]
  Km: 58.3 ± 2.4 µM
